Hit rate of the full screen: of about 290,000 compounds, about 1,600 (0.55%) were called active.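 The calls were made as follows: active = inhibition above the mean of all tested compounds plus 3 SD, set per campaign (cut at about 35% in these data); inactive = the rest.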 The sample as a whole holds a higher share of actives than the screen did.
Each molecule was assayed on Hepatitis C virus NS3 helicase (assay: HCV NS3 DNA unwinding blockers – biochemical, Cy5 molecular beacon fluorescence, primary screen (AID 1800;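 also: 0% = DMSO wells and 100% = thioflavine S control wells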)). Details: at 10.9 µM, active compounds read high.
Procedure, shortened: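 test system = hepatitis C virus NS3 helicase domain fragment enzyme | reagent = annealed dual-labelled DNA beacon duplex, ATP-started | times = 1 h at 25 °C | detection = Cy5 fluorescence, 0 and 60 min reads | read-out basis = percent inhibition from t60/t0 fluorescence ratio | control set = DMSO and thioflavine S | replication = one well per compound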

Row | SMILES | inhibition
1 | COc1ccc(-c2cc(C(=O)N3CCN(Cc4ccc5c(c4)OCO5)CC3)on2)cc1OC | -19.4% (inactive)
2 | CS(=O)(=O)C1=NN2C(=N)/C(=C\c3ccc(OCCOc4ccccc4)cc3)C(=O)N=C2S1 | 7.31% (inactive)
3 | NC(=O)c1nsc(C(=O)N(CCCN2CCOCC2)C(C(=O)NC2CCCCC2)c2ccc(Cl)cc2)c1N (stereo unspecified) | 13.6% (inactive)
4 | Cc1ccc(Nc2ncnc3c2cnn3C)c(C)c1 | 5.11% (inactive)
5 | COC(=O)C1=C(O)/C(=C/c2ccc(OCC(=O)Nc3ccccc3)cc2)N=C1C | -4.57% (inactive)
6 | Cc1ccc(N=Cc2c(O)cc(C)oc2=O)c(C)c1 | -4.71% (inactive)
7 | O=C(N/N=C/c1ccco1)c1csc2c1CCCC2 | 42.9% (active)
8 | Fc1ccc(-c2ccc(-c3nn4c(-c5ccco5)nnc4s3)o2)cc1 | 40.9% (active)
9 | COc1ccc(CC(=O)N/N=C(\C)c2ccccn2)cc1 | 8.79% (inactive)
10 | Cc1ccc(OCC(=O)Nc2ccccc2Sc2ccc(Cl)cc2)c([N+](=O)[O-])n1 | -5.04% (inactive)
11 | O=C(c1ccco1)N1CCN(C(=S)Nc2cc(F)cc(F)c2)CC1 | -5.92% (inactive)
12 | COc1ccc(C)cc1NC(=O)NCCCCc1ccccc1 | 2.02% (inactive)
13 | CN(C(=O)COC(=O)c1cc(-c2ccco2)nc2ccccc12)C1CCS(=O)(=O)C1 (stereo unspecified) | 20.9% (inactive)
14 | COCn1c(C(O)c2ccccc2)cc2ccccc21 (stereo unspecified) | -4.17% (inactive)
15 | Cc1ccc(OCC(=O)Nc2nnc(-c3ccco3)s2)cc1 | 13.6% (inactive)
16 | COc1ccc(S(=O)(=O)NCC(=O)NC2CC2)cc1OC | 22.6% (inactive)
17 | CSc1ccccc1OCc1cc(C(=O)N(C)CCc2c(C)n[nH]c2C)no1 | 11.5% (inactive)
18 | CCCn1c(C2CCCN2c2nc(-c3ccc(C)cc3)cs2)nc2cc(Cl)c(N3CCCCC3)cc21 (stereo unspecified) | 35.5% (inactive)
19 | O=C(c1ccc(F)cc1)n1c(=S)nc2ccccn21 | 12% (inactive)
20 | Cc1cc(C)c(OCC(=O)N/N=C/c2ccco2)c(C)c1 | -4.49% (inactive)
21 | O=C1/C(=C/c2cccs2)CCc2ccccc21 | -2.06% (inactive)

Row | SMILES | inhibition
22 | COc1ccc(Cn2c(-c3ccc(Cl)cc3)c[n+]3ccccc23)cc1 | -35.9% (inactive)
23 | O=c1[nH]c(SCc2ccccc2)nnc1-c1ccccc1 | 35.9% (inactive)
24 | CSc1nc2ccccc2c(=O)n1Cc1ccc(F)cc1 | -9.76% (inactive)
25 | CC(C)c1ccc(Nc2nnc(SCC(=O)c3nnc(-c4ccccc4)o3)s2)cc1 | 42.3% (active)
26 | O=[N+]([O-])c1cc(Cl)cc(/C=N/NC(=S)Nc2cc(S(=O)(=O)N3CCOCC3)ccc2Cl)c1O | 40.4% (active)
27 | CCOc1cc(C2C(C(=O)c3ccco3)=C(O)C(=O)N2Cc2ccccc2)ccc1O (stereo unspecified) | 9.26% (inactive)
28 | CC(=O)Nc1ccc(NC(=O)CSc2ncnc3c2cnn3Cc2ccccc2)cc1 | -5.31% (inactive)
29 | CCN(CCCNC(=O)c1ccc2c(c1)NC(=O)CN2C)c1cccc(C)c1 | 2.74% (inactive)
30 | COc1cc(-c2nn3c(-c4cccc(C)c4)nnc3s2)cc(OC)c1OC | 12.9% (inactive)
31 | CC(=O)Nc1ccc(NC(=O)COc2ncnc3ccccc23)cc1 | 8.73% (inactive)
32 | N#C/C=C(/c1ccc(F)cc1)N1CCOCC1 | 40.5% (active)
33 | CN1C(=O)/C(=C\c2ccc(-c3ccccc3)o2)SC1=S | 23.6% (inactive)
34 | COc1cccc(C2Nc3cccc4cccc(c34)N2)c1 | -11.8% (inactive)
35 | O=C(Nc1ccccc1C(=O)N1CCCCC1)c1ccco1 | 5.37% (inactive)
36 | Cc1cc(C)c2nc(-c3ccco3)cc(C(=O)O)c2c1 | 37.2% (active)
37 | Cc1ccc2nc3c(cc(C(=O)NCCc4ccccc4)c(=N)n3CC3CCCO3)c(=O)n2c1 (stereo unspecified) | -6.17% (inactive)
38 | Cc1[nH]n(-c2cccc(Cl)c2)c(=O)c1-c1ccc(Cl)cc1 | 1.96% (inactive)
39 | CCOc1ccc(C2C3=C(CCCC3=O)N(CC(=O)O)C3=C2C(=O)CCC3)cc1 | 59.8% (active)
40 | COc1ccc(/C=C2\SC(=S)N(CCC(=O)Nc3ccccn3)C2=O)cc1OC | -1.07% (inactive)
41 | Cc1ccc(-c2nn(-c3ccccc3)cc2/C=N/NC(=O)c2ccc3c(c2)OCO3)cc1 | 3.37% (inactive)
42 | O=C(Nc1ccccc1)c1ccco1 | 10.7% (inactive)

Row | SMILES | inhibition
43 | O=C(CSc1ccc(-c2ccco2)nn1)Nc1cccc(F)c1 | 20.3% (inactive)
44 | Cc1cs/c(=N\N=C\c2ccc(O)cc2)n1Cc1ccco1 | 3.43% (inactive)
45 | COc1ccc2oc(C(=O)NCC(Cc3ccccc3)N(C)C)c(C)c2c1 (stereo unspecified) | -39.7% (inactive)
46 | O=C(Nc1ccccc1)C1CCN(C(=O)c2ccc(Br)cc2)CC1 | -8.93% (inactive)
47 | Cc1nnc(SCC(=O)N/N=C/c2cn(-c3ccccc3)nc2-c2ccc(F)cc2)n1-c1ccccc1 | -0.42% (inactive)
48 | Cc1ccc(S(=O)(=O)N/N=C\c2cc3c(cc2[N+](=O)[O-])OCO3)cc1 | 54.2% (active)
49 | CN(c1ccccc1)S(=O)(=O)c1ccc(C(=O)NCCc2ccccc2)cc1 | -7.81% (inactive)
50 | CN(C)c1ccnc2sc3c(=O)n(-c4ccc(Cl)cc4)cnc3c12 | 3.7% (inactive)
51 | COc1cc2ccccc2cc1C(=O)Nc1ccc(N2CCOCC2)cc1 | -2.47% (inactive)
52 | CN1CCN(/N=C/c2ccc(-c3ccc([N+](=O)[O-])cc3)o2)CC1 | -1.77% (inactive)
53 | CS(=O)(=O)c1ccc2c(c1)SC1=NC(=O)/C(=C/c3ccco3)C(=N)N12 | 39.8% (active)
54 | O=C(Nc1nnc(-c2ccc(F)cc2)s1)c1c(F)cccc1Cl | -8.63% (inactive)
55 | Cc1ccc(CSCC(N)C(=O)O)cc1 (stereo unspecified) | 0.78% (inactive)
56 | Cc1cccc(N(C)C(=O)c2cc(S(=O)(=O)N3CCCCC3)c[nH]2)c1 | -16.4% (inactive)
57 | O=C(N/N=C/c1ccc([N+](=O)[O-])o1)c1cn(-c2ccccc2)nc1-c1ccc(F)cc1 | 37% (active)
58 | COc1ccc(/C=C/C(=O)c2ccc(OC)cc2O)cc1 | -6.12% (inactive)
59 | O=C(CN1CCN(CC(=O)Nc2ccc3c(c2)OCO3)CC1)Nc1ccc(F)cc1 | 2% (inactive)
60 | Cc1cccc(NC(=O)c2sc3nc4c(c(-c5ccco5)c3c2N)CCC4)c1 | 93% (active)
61 | CCc1cccc(C)c1N1C(=O)CN(Cc2ccccc2)C1=S | -10.7% (inactive)
